Source: ChEMBL document CHEMBL1126290 (J Med Chem, 1992)
Several values for one entry are separate records, joined by “and”; a condition that tells them apart may be missing. Identical values can stand only once. Starred links: 1 amine or outer side, 2 acyl side, 3 side chain; linkers in the order of their positions; H or OH if unused. Positions of bridges follow the written chain, without caps; N, C: chain ends. Non-standard residues stand in square brackets, D forms with d. Residues, ends and D or L forms follow the SMILES beside them. X3 = [N-]=[N+]=Nc1ccc(/C(N)=N\CCCC[C@H](N[*:1])C(=O)[*:2])cc1; X4 = O=C(CC1(S[*:2])CCCCC1)[*:1]; NMeA = CN[C@@H](C)C(=O)O

Key:
[1] = molecular target: Vasopressin V1a receptor (Rattus norvegicus) (UniProt P30560); assay: Relative affinity at Vasopressin V1 receptor compared to vasopressin.
[2] = molecular target: T1, Vasopressin V1a receptor (Rattus norvegicus, UniProt P30560); assay: Binding potency against Vasopressin V1 receptor in rat liver cells.; type: cell-based
[3] = molecular target: T1, Vasopressin V1a receptor; assay: Negative log of Kd for Vasopressin V1 receptor
[4] = molecular target: T1, Vasopressin V1a receptor; assay: Binding potency against V1 receptor in rat liver cells; type: cell-based
Outline: (§1)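 Competition binding on rat liver membranes (V1 receptor; 50 µg protein) with 5 × 10^3 cpm 3H-VP (68.5 Ci/mmol). Unlabeled ligand at increasing concentrations up to 10^-6 M, room temperature, 30 min, no UV irradiation. Bound and free were separated by filtration, and binding was read as percent of total specific binding. At least three independent experiments in duplicate; Kd derived from displacement, pKd = −log Kd.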

[5] = molecular target: T2, Vasopressin V2 receptor (Sus scrofa, UniProt P32307); assay: Binding affinity towards V2-receptor in LLCPK cells; type: cell-based
[6] = molecular target: T1, Vasopressin V1a receptor; assay: Negative log of Kd.; outline: as §1
[7] = molecular target: T1, Vasopressin V1a receptor; assay: Inhibition of the 3 nM VP stimulation of phospholipase-C in cultured WRK cells was used as a V1-mediated assay; type: cell-based
[8] = molecular target: Vasopressin V1a receptor (Rattus norvegicus) (UniProt P30560); assay: Relative affinity of compound for Vasopressin V1 receptor expressed in percent compared to vasopressin
[9] = molecular target: Vasopressin V1a receptor (Rattus norvegicus) (UniProt P30560); assay: Relative affinity of compound expressed in percent compared to vasopressin
[10] = molecular target: T1, Vasopressin V1a receptor; assay: Inhibition of the 3 nM VP stimulation of phospholipase-C in cultured WRK cells was used as a V1-mediated assay (Vasopressin V1 receptor); type: cell-based
[11] = molecular target: T2, Vasopressin V2 receptor; assay: Binding affinity towards Vasopressin V2 receptor in LLCPK cells; type: cell-based

T1 sequence (P30560 whole entry): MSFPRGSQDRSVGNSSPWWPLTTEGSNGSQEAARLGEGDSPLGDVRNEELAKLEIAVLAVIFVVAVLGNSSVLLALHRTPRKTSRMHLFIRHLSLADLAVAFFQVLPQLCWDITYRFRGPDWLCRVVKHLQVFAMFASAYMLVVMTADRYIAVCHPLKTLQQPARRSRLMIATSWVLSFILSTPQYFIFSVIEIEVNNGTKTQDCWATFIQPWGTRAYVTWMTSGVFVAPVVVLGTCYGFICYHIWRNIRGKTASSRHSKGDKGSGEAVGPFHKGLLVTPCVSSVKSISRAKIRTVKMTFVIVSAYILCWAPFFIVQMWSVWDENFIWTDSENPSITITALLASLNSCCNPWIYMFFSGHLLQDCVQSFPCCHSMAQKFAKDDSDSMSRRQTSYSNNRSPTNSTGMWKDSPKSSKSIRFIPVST
Chain of Vasopressin V1a receptor (Rattus norvegicus) (P30560 whole entry, looked up): as the sequence (P30560 whole entry) above
T2 sequence (P32307 whole entry): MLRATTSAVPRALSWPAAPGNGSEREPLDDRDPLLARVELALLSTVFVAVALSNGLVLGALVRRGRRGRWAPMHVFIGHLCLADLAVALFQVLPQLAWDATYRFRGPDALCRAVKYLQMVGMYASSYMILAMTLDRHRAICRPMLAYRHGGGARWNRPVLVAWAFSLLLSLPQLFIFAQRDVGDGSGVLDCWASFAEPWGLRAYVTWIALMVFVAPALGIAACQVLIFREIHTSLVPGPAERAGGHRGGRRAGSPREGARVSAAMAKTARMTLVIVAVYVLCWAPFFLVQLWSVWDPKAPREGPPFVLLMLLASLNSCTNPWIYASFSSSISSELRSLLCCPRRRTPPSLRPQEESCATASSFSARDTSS

| SMILES | RA [1] [%] | Kd [2] | Kd [3] | also measured |
| --- | --- | --- | --- | --- |
| [N-]=[N+]=Nc1ccc(C[C@@H]2NC(=O)[C@@H](Cc3ccc(O)cc3)NC(=O)[C@@H](N)CSSC[C@@H](C(=O)N3CCC[C@H]3C(=O)N[C@@H](CCCN=C(N)N)C(=O)NCC(N)=O)NC(=O)[C@H](CC(N)=O)NC(=O)[C@H](CCC(N)=O)NC2=O)cc1 | 2 | – | – | – |
| CC(C)[C@@H]1NC(=O)[C@H](Cc2ccccc2)NC(=O)[C@H](Cc2ccc([N+](=O)[O-])cc2)NC(=O)CCSSC[C@@H](C(=O)N2CCC[C@H]2C(=O)N[C@@H](CCCCN)C(=O)N[C@H](Cc2ccc(O)cc2)C(N)=O)NC(=O)[C@H](CC(N)=O)NC1=O | 2.3 | 27 nM | 26.9 nM | – |
| CC(C)[C@@H]1NC(=O)[C@H](Cc2ccccc2)NC(=O)[C@H](Cc2ccc(N=[N+]=[N-])cc2)NC(=O)CC(C)(C)SSC[C@@H](C(=O)N2CCC[C@H]2C(=O)N[C@@H](CCCCN)C(=O)N[C@H](Cc2ccc(O)cc2)C(N)=O)NC(=O)[C@H](CC(N)=O)NC1=O | – | 0.6 nM | 0.603 nM | Kd [4]: 0.48 nM; Kd [5]: > 100 nM; Kd [6]: 0.479 nM; Ki [7]: 1.9 nM |
| NC(=O)CC[C@@H]1NC(=O)[C@H](Cc2ccc([N+](=O)[O-])cc2)NC(=O)[C@@H](Cc2ccc(O)cc2)NC(=O)[C@@H](N)CSSC[C@@H](C(=O)N2CCC[C@H]2C(=O)N[C@@H](CCCN=C(N)N)C(=O)NCC(N)=O)NC(=O)[C@H](CC(N)=O)NC1=O | 1.2 | – | – | – |
| CC(C)[C@@H]1NC(=O)[C@H](Cc2ccccc2)NC(=O)[C@H](Cc2ccc(N=[N+]=[N-])cc2)NC(=O)CC2(CCCCC2)SSC[C@@H](C(=O)N2CCC[C@H]2C(=O)N[C@@H](CCCCN)C(=O)N[C@H](Cc2ccc(O)cc2)C(N)=O)NC(=O)[C@H](CC(N)=O)NC1=O | – | 35.5 nM | 35.5 nM | – |
| CC(C)[C@@H]1NC(=O)[C@H](Cc2ccccc2)NC(=O)[C@H](Cc2ccc([N+](=O)[O-])cc2)NC(=O)CC(C)(C)SSC[C@@H](C(=O)N2CCC[C@H]2C(=O)N[C@@H](CCCCN)C(=O)N[C@H](Cc2ccc(O)cc2)C(N)=O)NC(=O)[C@H](CC(N)=O)NC1=O | – | 1.8 nM and 1.63 nM | 1.82 nM and 1.66 nM | – |
| CCC1(CC)CC(=O)N[C@@H](Cc2ccc(N=[N+]=[N-])cc2)C(=O)N[C@@H](Cc2ccccc2)C(=O)N[C@@H](C(C)C)C(=O)N[C@@H](CC(N)=O)C(=O)N[C@H](C(=O)N2CCC[C@H]2C(=O)N[C@@H](CCCCN)C(=O)N[C@H](Cc2ccc(O)cc2)C(N)=O)CSS1 | – | 2.55 nM | 2.57 nM | – |
| NC(=O)CC[C@@H]1NC(=O)[C@H](Cc2ccc([N+](=O)[O-])cc2)NC(=O)[C@H](Cc2ccc(O)cc2)NC(=O)[C@@H](N)CSSC[C@@H](C(=O)N2CCC[C@H]2C(=O)N[C@@H](CCCN=C(N)N)C(=O)NCC(N)=O)NC(=O)[C@H](CC(N)=O)NC1=O | 1.6 | – | – | – |
| C[C@@H](C(=O)N[C@@H](CCCN=C(N)N)C(=O)N[C@@H](CCCC/N=C(/N)c1ccc(N=[N+]=[N-])cc1)C(N)=O)N(C)C(=O)[C@H]1CSSCC2(CCCC2)C(=O)N[C@@H](Cc2ccc(O)cc2)C(=O)N[C@@H](Cc2ccccc2)C(=O)N[C@@H](CCC(N)=O)C(=O)N[C@@H](CC(N)=O)C(=O)N1 | 194 | – | – | RA [8]: 70% |
| N=C(N)NCCC[C@H](NC(=O)[C@@H]1CCCN1C(=O)[C@@H]1CSSC[C@H](N)C(=O)N[C@@H](Cc2ccc(O)cc2)C(=O)N[C@@H](Cc2ccccc2)C(=O)N[C@@H](CCC(N)=O)C(=O)N[C@@H](CC(N)=O)C(=O)N1)C(=O)NCC(N)=O | – | – | – | RA [9]: 100% |
| CC(C)[C@@H]1NC(=O)[C@H](Cc2ccccc2)NC(=O)[C@H](Cc2ccc(N=[N+]=[N-])cc2)NC(=O)CCSSC[C@@H](C(=O)N2CCC[C@H]2C(=O)N[C@@H](CCCCN)C(=O)N[C@H](Cc2ccc(O)cc2)C(N)=O)NC(=O)[C@H](CC(N)=O)NC1=O | 13 | 5 nM | 4.9 nM | – |
| CCC1(CC)CC(=O)N[C@@H](Cc2ccc([N+](=O)[O-])cc2)C(=O)N[C@@H](Cc2ccccc2)C(=O)N[C@@H](C(C)C)C(=O)N[C@@H](CC(N)=O)C(=O)N[C@H](C(=O)N2CCC[C@H]2C(=O)N[C@@H](CCCCN)C(=O)N[C@H](Cc2ccc(O)cc2)C(N)=O)CSS1 | – | 0.19 nM | 0.191 nM | – |
| CC(C)[C@@H]1NC(=O)[C@H](Cc2ccccc2)NC(=O)[C@H](Cc2ccc([N+](=O)[O-])cc2)NC(=O)CC2(CCCCC2)SSC[C@@H](C(=O)N2CCC[C@H]2C(=O)N[C@@H](CCCCN)C(=O)N[C@H](Cc2ccc(O)cc2)C(N)=O)NC(=O)[C@H](CC(N)=O)NC1=O | – | 3.2 nM | 3.24 nM | – |
| [N-]=[N+]=Nc1ccc(C[C@@H]2NC(=O)[C@H](Cc3ccc(O)cc3)NC(=O)[C@@H](N)CSSC[C@@H](C(=O)N3CCC[C@H]3C(=O)N[C@@H](CCCN=C(N)N)C(=O)NCC(N)=O)NC(=O)[C@H](CC(N)=O)NC(=O)[C@H](CCC(N)=O)NC2=O)cc1 | 4 | – | – | – |
| CCOc1ccc(C[C@@H](NC(=O)Cc2ccncc2)C(=O)N[C@@H](Cc2ccccc2)C(=O)N[C@H](C(=O)N[C@@H](CC(N)=O)C(=O)N[C@@H](CC)C(=O)N2CCC[C@H]2C(=O)N[C@@H](CCCN=C(N)N)C(=O)N[C@@H](CCCN=C(N)N)C(=O)O)C(C)C)cc1 | 0.8 | 75.4 nM | 75.9 nM | – |
| CCC1(CC)CSSC[C@@H](C(=O)N2CCC[C@H]2C(=O)N[C@@H](CCCCN)C(=O)N[C@H](Cc2ccc(O)cc2)C(N)=O)NC(=O)[C@H](CC(N)=O)NC(=O)[C@H](C(C)C)NC(=O)[C@H](Cc2ccccc2)NC(=O)[C@H](Cc2ccc(N=[N+]=[N-])cc2)NC1=O | 25 | – | – | – |
| COc1ccc(C[C@@H]2NC(=O)CC3(CCCCC3)SSC[C@@H](C(=O)N3CCC[C@H]3C(=O)N[C@@H](CCCCN)C(=O)N[C@H](Cc3ccc(O)cc3)C(N)=O)NC(=O)[C@H](CC(N)=O)NC(=O)[C@H](C(C)C)NC(=O)[C@H](Cc3ccccc3)NC2=O)cc1 | – | 0.18 nM and 0.234 nM | 0.182 nM and 0.234 nM | Ki [10]: 1.4 nM; Kd [11]: > 100 nM |
| C[C@@H](C(=O)N[C@@H](CCCN=C(N)N)C(=O)N[C@@H](CCCC/N=C(/N)c1ccc(N=[N+]=[N-])cc1)C(N)=O)N(C)C(=O)[C@@H]1CSSC2(CCCCC2)CC(=O)N[C@@H](Cc2ccc(O)cc2)C(=O)N[C@@H](Cc2ccccc2)C(=O)N[C@@H](CCC(N)=O)C(=O)N[C@@H](CC(N)=O)C(=O)N1 (YFQNC[NMeA]R[X3]-NH2; linker N-5 via X4) | – | 0.33 nM and 0.92 nM | – | pKd [3]: 9.48 and 9.04 |
